Test results taken from ChEMBL document CHEMBL2401714, “New linezolid-like 1,2,4-oxadiazoles active against Gram-positive multiresistant pathogens” (Eur J Med Chem, 2013).
Values after ≈ are worked out from the molar mass of the structure shown.

Key:
Staphylococcus aureus [1] = assay: Antibacterial activity against methicillin-susceptible Staphylococcus aureus ATCC 29213 assessed as growth inhibition after 18 to 24 hrs by broth microdilution method; format: functional
Summary of the method: (§1)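 CLSI broth microdilution against S. aureus isolates. Two-fold serial dilutions were made in Mueller-Hinton broth, with DMSO as the compound solvent. An equal volume of inoculum (1 × 10⁶ CFU/mL) was added to each well. MIC was taken as the lowest concentration giving no visible turbidity of the medium.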

Staphylococcus aureus [2] = assay: Antibacterial activity against methicillin-resistant Staphylococcus aureus F511 assessed as growth inhibition after 18 to 24 hrs by broth microdilution method; format: functional
Summary of the method: (§2)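 CLSI broth microdilution: serial 2-fold dilutions of each compound in Mueller-Hinton broth, with DMSO as solvent. An equal volume of inoculum (1 × 10⁶ CFU/mL) is added to each well holding the dilutions. MIC is the lowest concentration causing no visible turbidity. Values are expressed in […]. Clinical MRSA collection isolates 433 and F511, and reference strain Mu50.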

Staphylococcus aureus [3] = assay: Antibacterial activity against methicillin-resistant Staphylococcus aureus ATCC 700699 assessed as growth inhibition after 18 to 24 hrs by broth microdilution method; format: functional; summary of the method: as §2
[4] = Cytotoxicity against porcine PK-15 cells assessed as reduction of cell viability at 100 ug/ml by MTT assay relative to control; format: cell-based, Sus scrofa; conditions: pig
Summary of the method: (§3)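 Cells were exposed to increasing compound concentrations, with a DMSO solvent control. HepG2 and HaCaT were grown in DMEM, and PK15 in DMEM/M199 (1:1), all with 10% heat-inactivated fetal serum. MTT (5 mg/mL stock, 1.2 mM final) was added for 1 h 30 min at 37 °C. The reaction was stopped with 90% ethanol, cells were spun at 800 × g for 10 min, and A570 was read. Values are means ± S.E. of 3 experiments run in triplicate.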

HaCaT [5] = assay: Cytotoxicity against human HaCaT cells assessed as reduction of cell viability at 5 ug/ml by MTT assay; format: cell-based; summary of the method: as §3
Staphylococcus aureus [6] = assay: Antibacterial activity against methicillin-resistant Staphylococcus aureus 433 assessed as growth inhibition after 18 to 24 hrs by broth microdilution method; format: functional; summary of the method: as §2
HepG2 [7] = assay: Cytotoxicity against human HepG2 cells assessed as reduction of cell viability at 5 to 400 ug/ml by MTT assay; format: cell-based; summary of the method: as §3
[8] = Cytotoxicity against porcine PK-15 cells assessed as reduction of cell viability by MTT assay; format: cell-based, Sus scrofa; conditions: pig; summary of the method: as §3
[9] = Cytotoxicity against porcine PK-15 cells assessed as reduction of cell viability at 200 to 400 ug/ml by MTT assay relative to control; format: cell-based, Sus scrofa; conditions: pig; summary of the method: as §3
Staphylococcus aureus [10] = assay: Antibacterial activity against methicillin-susceptible Staphylococcus aureus M923 assessed as growth inhibition after 18 to 24 hrs by broth microdilution method; format: functional; summary of the method: as §1
HaCaT [11] = assay: Cytotoxicity against human HaCaT cells assessed as induction of cell death at => 25 ug/ml by MTT assay relative to control; format: cell-based; summary of the method: as §3
[12] = Cytotoxicity against porcine PK-15 cells assessed as reduction of cell viability at 5 ug/ml by MTT assay relative to control; format: cell-based, Sus scrofa; conditions: pig; summary of the method: as §3
HaCaT [13] = assay: Cytotoxicity against human HaCaT cells assessed as cell death at 200 to 400 ug/ml by MTT assay relative to control; format: cell-based; summary of the method: as §3
[14] = Cytotoxicity against porcine PK-15 cells assessed as reduction of cell viability at 25 to 200 ug/ml by MTT assay; format: cell-based, Sus scrofa; conditions: pig; summary of the method: as §3
HepG2 [15] = assay: Cytotoxicity against human HepG2 cells assessed as reduction of cell viability at 50 ug/ml by MTT assay; format: cell-based; summary of the method: as §3
HepG2 [16] = assay: Cytotoxicity against human HepG2 cells assessed as reduction of cell viability at 400 ug/ml by MTT assay relative to control; format: cell-based; summary of the method: as §3
[17] = Cytotoxicity against porcine PK-15 cells assessed as reduction of cell viability at 5 to 400 ug/ml by MTT assay; format: cell-based, Sus scrofa; conditions: pig; summary of the method: as §3

Row | Structure (SMILES) | MIC (Staphylococcus aureus [1]) | MIC (Staphylococcus aureus [2]) | MIC (Staphylococcus aureus [3]) | MIC (Staphylococcus aureus [6]) | MIC (Staphylococcus aureus [10]) | other results
1 | CC(=S)NCC1CN(c2ccc(-c3nc(C)no3)cc2)C(=O)O1 (racemic) | 3.13 µg/mL (≈ 9.42 µM) | 1.6 µg/mL (≈ 4.81 µM) | ≤ 0.4 µg/mL | 1.6 µg/mL (≈ 4.81 µM) | 1.6 µg/mL (≈ 4.81 µM) | Activity [4]: 70%; Activity (HaCaT [5]): Toxic; Activity (HepG2 [7]): Toxic; Activity [8]: Dose-dependent effect; Activity [9]: > 90%; Activity (HaCaT [11]): > 60%
2 | CC(=O)NCC1CN(c2ccc(-c3nc(C)no3)cc2)C(=O)O1 (racemic) | 12.5 µg/mL (≈ 39.5 µM) | 12.5 µg/mL (≈ 39.5 µM) | 6.25 µg/mL (≈ 19.8 µM) | 1.6 µg/mL (≈ 5.06 µM) | 6.25 µg/mL (≈ 19.8 µM) | 
3 | CC(=O)NCC1CN(c2ccc(-c3nc(C)no3)c(F)c2)C(=O)O1 (racemic) | 12.5 µg/mL (≈ 37.4 µM) | 12.5 µg/mL (≈ 37.4 µM) | 6.25 µg/mL (≈ 18.7 µM) | 1.6 µg/mL (≈ 4.79 µM) | 6.25 µg/mL (≈ 18.7 µM) | 
4 | Cc1noc(-c2ccc(N3CC(CI)OC3=O)cc2)n1 (racemic) | > 50 µg/mL | 50 µg/mL (≈ 130 µM) | 50 µg/mL (≈ 130 µM) | 25 µg/mL (≈ 64.9 µM) | > 50 µg/mL | 
5 | CC(=S)NCC1CN(c2ccc(-c3nc(C)no3)c(F)c2)C(=O)O1 (racemic) | 1.6 µg/mL (≈ 4.57 µM) | 1.6 µg/mL (≈ 4.57 µM) | ≤ 0.4 µg/mL | 0.8 µg/mL (≈ 2.28 µM) | 1.6 µg/mL (≈ 4.57 µM) | Activity [12]: < 10%; Activity (HaCaT [13]): > 50%; Activity [14]: Toxic; Activity (HepG2 [15]): Toxic; Activity (HepG2 [16]): 40%
6 | Cc1noc(-c2ccc(N3CC(Cn4cncn4)OC3=O)cc2)n1 (racemic) | > 50 µg/mL | > 50 µg/mL | > 50 µg/mL | > 50 µg/mL | > 50 µg/mL | 
7 | Cc1noc(-c2ccc(N3CC(Cn4ccnc4)OC3=O)cc2)n1 (racemic) | > 50 µg/mL | > 50 µg/mL | > 50 µg/mL | > 50 µg/mL | > 50 µg/mL | 
8 | Cc1noc(-c2ccc(N3CC(Cn4cccn4)OC3=O)cc2)n1 (racemic) | > 50 µg/mL | > 50 µg/mL | > 50 µg/mL | > 50 µg/mL | > 50 µg/mL | 
9 | CC(=O)NC[C@H]1CN(c2ccc(N3CCOCC3)c(F)c2)C(=O)O1 [LINEZOLID] | ≤ 0.4 µg/mL | 3.13 µg/mL (≈ 9.28 µM) | 0.8 µg/mL (≈ 2.37 µM) | 1.6 µg/mL (≈ 4.74 µM) | 3.13 µg/mL (≈ 9.28 µM) | Activity (HepG2 [7]): Non-toxic; Activity [17]: Non-toxic; Activity (HaCaT [13]): Toxic
10 | Cc1noc(-c2ccc(N3CC(CI)OC3=O)cc2F)n1 (racemic) | > 50 µg/mL | > 50 µg/mL | 50 µg/mL (≈ 124 µM) | 50 µg/mL (≈ 124 µM) | > 50 µg/mL | 
11 | Cc1noc(-c2ccc(N3CC(Cn4cncn4)OC3=O)cc2F)n1 (racemic) | > 50 µg/mL | > 50 µg/mL | > 50 µg/mL | > 50 µg/mL | > 50 µg/mL | 
12 | Cc1noc(-c2ccc(N3CC(CN=[N+]=[N-])OC3=O)cc2F)n1 (racemic) | > 50 µg/mL | > 50 µg/mL | > 50 µg/mL | > 50 µg/mL | > 50 µg/mL | 
13 | Cc1noc(-c2ccc(N3CC(Cn4cccn4)OC3=O)cc2F)n1 (racemic) | > 50 µg/mL | > 50 µg/mL | > 50 µg/mL | > 50 µg/mL | > 50 µg/mL | 
14 | Cc1noc(-c2ccc(N3CC(Cn4ccnc4)OC3=O)cc2F)n1 (racemic) | > 50 µg/mL | > 50 µg/mL | > 50 µg/mL | > 50 µg/mL | > 50 µg/mL | 
15 | Cc1noc(-c2ccc(N3CC(CN=[N+]=[N-])OC3=O)cc2)n1 (racemic) | > 50 µg/mL | > 50 µg/mL | > 50 µg/mL | > 50 µg/mL | > 50 µg/mL | 
